# Measurements reported in publication PMC10681497 (CPT: Pharmacometrics & Systems Pharmacology, 2023).
# Like-named read-outs stand apart in the source and are kept apart here.
# Columns and labels:
# MATE1 = conditions: read-out: IC50, MATE1; cited from earlier work
# [1] = Simulated steady-state exposure; conditions: human, plasma, oral, 13.5 mg
# How it was run: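 Each patient's dense steady‑state post hoc concentration‑time profile was simulated from the updated population PK model. Cmax,ss, Cmin,ss and AUCss were then derived by noncompartmental methods, with oral once‑daily dosing of 13.5 mg.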
# Population PK analysis = assay type: in vivo, human
# How it was run: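 A prior two‑compartment NONMEM model was refined, keeping its interindividual random effects. Covariates were tested on CL/F, Vc/F (age, body weight), Vp/F (body weight) and Ka (sex, fasting, PPI, H2B). Selection used stepwise forward addition (p 0.05) and backward elimination (p 0.005) by likelihood ratio test. Evaluation used nonparametric bootstrap and prediction‑corrected VPC.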
# [2] = test system: serum phosphate concentration; test: Exposure-response Emax model of serum phosphate change from baseline; design: species or system human; conditions: in vivo
# How it was run: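 Serum phosphate was measured in serum chemistry in 300 pooled monotherapy patients from FIGHT‑101, ‑102 and ‑202. The change from baseline was the mean of C1D8 and C1D15. A three‑parameter Emax nonlinear model related this change to model‑derived AUCss, with baseline serum phosphate as a covariate. Parameters were the maximum change (Emax) and the exposure giving 50% of the maximum increase.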
# [3] = test system: serum creatinine concentration; test: Exposure-response Emax model of serum creatinine percent change from baseline; assay type: in vivo, human
# How it was run: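 Serum creatinine was measured in routine serum chemistry in 300 pooled monotherapy patients from FIGHT‑101, FIGHT‑102 and FIGHT‑202, using the mean of C1D8 and C1D15. A three‑parameter Emax nonlinear model related percent change from baseline to AUCss. Emax is the maximum change, with a half‑maximal exposure term. For prediction, AUCss was the mean post hoc value at 13.5 mg q.d. and was dose‑scaled for 6, 9 and 20 mg.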
# [4] = test system: patients with CCA with FGFR2 fusions/re‐arrangements; conditions: for Median PFS: 13.5 mg once daily
# [5] = previously characterized; cited from earlier work
# OCT2 = conditions: read-out: IC50, OCT2; cited from earlier work
# [6] = cited from earlier work
# [7] = previously characterized; cited from earlier work; remark: listed apart in the source
# [8] = covariate effect, final population PK model
# [9] = FIGHT-106, healthy participants, 13.5 mg
structure (smiles),measurement,setting,value
CCN1C(=O)N(c2c(F)c(OC)cc(OC)c2F)Cc2cnc3[nH]c(CN4CCOCC4)cc3c21 [pemigatinib],IC50,MATE1,1100 nM
same,AUC,[1],2.85 µM·h
same,Reduction in K a with use of PPI,Population PK analysis; concomitant PPI vs no PPI,62%
same,Body weight on V c/F,Population PK analysis; [8],0.842%
same,Body weight to V p/F,Population PK analysis; [8],1.13%
same,H2B antagonist on D1,Population PK analysis; [8],−33.4%
same,Male sex on CL/F,Population PK analysis; [8],26.2%
same,Male sex on K a,Population PK analysis; [8],−58.3%
same,PPI on K a,Population PK analysis; [8],−62.0%
same,Phosphate binder on CL/F,Population PK analysis; [8],−15.5%
same,"D1 (duration of zero-order drug release), population mean",Population PK analysis; final population PK model,0.810 h
same,"K a (absorption rate constant), population mean",Population PK analysis; final population PK model,3.67 h⁻¹
same,"CL/F (apparent clearance), population mean","Population PK analysis; final population PK model, 467 participants",10.7 L/h
same,Higher CL/F in men compared with women,"Population PK analysis; human, in vivo",26.2%
same,Lower K a in men compared with women,"Population PK analysis; human, in vivo",58.3%
same,Reduction in D1 with use of H2B,"Population PK analysis; human, in vivo",33.4%
same,Vd/F,"Population PK analysis; human, plasma, oral",118 L
same,Reduction in CL/F with use of phosphate-binding agents,Population PK analysis; users vs nonusers,15.5%
same,Reduction from baseline per 1-mg/dL increase in baseline serum phosphate level,[2],less than or equal to 0.185 mg/dL
same,Estimated percentage change from baseline in serum creatinine concentration,"[3]; 6 mg, dose-scaled mean post hoc AUCss",14.2%
same,Estimated percentage change from baseline in serum creatinine concentration,"[3]; 9 mg, dose-scaled mean post hoc AUCss",18.3%
same,Estimated percentage change from baseline in serum creatinine concentration,"[3]; 13.5 mg q.d., mean post hoc AUCss",22.7%
same,Estimated percentage change from baseline in serum creatinine concentration,"[3]; 20 mg, dose-scaled mean post hoc AUCss",26.9%
same,Model predicted ORR,"[4]; 6 mg, model on mean change from baseline in serum phosphate",29.7%
same,Model predicted ORR,"[4]; 9 mg, model on mean change from baseline in serum phosphate",41.4%
same,Model predicted ORR,"[4]; 13.5 mg, model on AUCss, mean AUCss 2850 h∙nM",45.2%
same,Model predicted ORR,"[4]; 13.5 mg, model on mean change from baseline in serum phosphate",47.1%
same,Model predicted ORR,"[4]; 20 mg, model on mean change from baseline in serum phosphate",46.8%
same,Median PFS,[4]; AUCss first quartile,6.93 months
same,Median PFS,[4]; AUCss fourth quartile,7.03 months
same,Median PFS,[4]; AUCss second quartile,6.93 months
same,Median PFS,[4]; AUCss third quartile,9.20 months
same,Permeability,[5],high permeability
same,IC50,OCT2,75 nM
same,Increase in AUC on co-administration of the H2B ranitidine,[6]; [9],3%
same,Reduction in C max on co-administration of the H2B ranitidine,[6]; [9],2%
same,Effect of concomitant PPI esomeprazole on pemigatinib exposure,[6]; FIGHT-106,only a modest effect
same,pH-dependent solubility,[7],poorly soluble at pH > 2
